Data reported in ChEMBL document CHEMBL3352362, “Discovery of a novel, first-in-class, orally bioavailable azaindole inhibitor (VX-787) of influenza PB2” (J Med Chem, 2014).

Columns and labels:
[1] = Cmax in mouse at 30 mg/kg; assay type: ADME, organism-based; design: dose 30 mg/kg; settings: in vivo
Influenza A virus [2] = experiment: Antiviral activity against Influenza A virus (A/Puerto Rico/8/1934(H1N1)) infected in cells assessed as reduction in multiplication of virus-specific RNA molecules using branched-chain DNA; assay type: functional
In short: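 Viral RNA replication in infected cells quantified by the bDNA QuantiGene method with strand-specific probes for positive- or negative-strand RNA. EC90 is the compound concentration giving viral RNA levels equal to 10% of control wells.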

[3] = Clearance in rat at 3 mg/kg, iv; assay type: ADME, organism-based; design: dose 3 mg/kg, route intravenous; settings: in vivo
Influenza A virus [4] = experiment: Antiviral activity against Influenza A virus (A/Puerto Rico/8/1934(H1N1)) infected in MDCK cells assessed as cell protection after 72 hrs by cytopathic effect assay; assay type: functional, organism-based
In short: (§1)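 MDCK cells incubated with test compound and influenza A virus for 72 h (3-day CPE format). Cell viability read by an ATP end point. EC50 is the concentration giving 50% cell protection; mean of N = 3 or greater.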

[5] = AUC in mouse at 30 mg/kg; assay type: ADME, organism-based; design: dose 30 mg/kg; settings: plasma
[6] = Half life in rat at 3 mg/kg, iv; assay type: ADME, organism-based; design: dose 3 mg/kg, route intravenous; settings: in vivo
[7] = target: Polymerase basic protein 2 (Influenza A virus (strain A/Puerto Rico/8/1934 H1N1), UniProt P03428); experiment: Binding affinity to influenza A virus (A/Puerto Rico/8/1934(H1N1)) PB2 by competition binding fluorescence polarization (FP) assay
In short: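 Fluorescence polarization competition binding assay measuring affinity for the cap-binding domain of the PB2 subunit.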

[8] = Oral bioavailability in rat at 3 mg/kg; assay type: ADME, organism-based; settings: in vivo
[9] = Cmax in rat at 3 mg/kg, po; assay type: ADME, organism-based; design: dose 3 mg/kg, route oral; settings: in vivo
[10] = AUC in rat at 3 mg/kg, po; assay type: ADME, organism-based; design: dose 3 mg/kg, route oral; settings: plasma
[11] = Antiviral activity against Influenza A virus A/Mexico/4108/2009 infected in MDCK cells assessed as cell protection after 3 days by cytopathic effect assay; assay type: functional, cell-based, Influenza A virus (A/Mexico/4108/2009(H1N1)); settings: 72 h; in short: as §1
[12] = Antiviral activity against Influenza A virus A/New York/18/2009 infected in MDCK cells assessed as cell protection after 3 days by cytopathic effect assay; assay type: functional, cell-based, Influenza A virus (A/New York/18/2009(H1N1)); settings: 72 h; in short: as §1
[13] = Antiviral activity against Influenza A virus A/Georgia/20/2006 infected in MDCK cells assessed as cell protection after 3 days by cytopathic effect assay; assay type: functional, cell-based, Influenza A virus (A/Georgia/20/2006(H1N1)); settings: 72 h; in short: as §1
Influenza A virus [14] = experiment: Antiviral activity against Influenza A virus A/Puerto Rico/8/34 infected in MDCK cells assessed as cell protection after 3 days by cytopathic effect assay; assay type: functional, organism-based; settings: A/Puerto Rico/8/1934(H1N1), 72 h; in short: as §1
[15] = Antiviral activity against Influenza A virus A/California/07/2009 infected in MDCK cells assessed as cell protection after 3 days by cytopathic effect assay; assay type: functional, cell-based, Influenza A virus (A/California/07/2009(H1N1)); settings: 72 h; in short: as §1
[16] = Antiviral activity against Influenza A virus A/Texas/48/2009 infected in MDCK cells assessed as cell protection after 3 days by cytopathic effect assay; assay type: functional, cell-based, Influenza A virus (A/Texas/48/2009(H1N1)); settings: 72 h; in short: as §1
[17] = target: Adenosine receptor A2a (Homo sapiens) (UniProt P29274); experiment: Inhibition of human adenosine A2A receptor at 10 uM relative to control
In short: (§2)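 Competitive binding panel of 68 receptors, ion channels and other targets, run at 10 μM compound; percent inhibition reported.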

Influenza A virus [18] = experiment: Antiviral activity against Influenza A virus A/Puerto Rico/8/34 infected in BALB/c mouse assessed as mouse survival at 1 to 10 mg/kg bid treated after 48 hrs of infection for 10 days; assay type: functional, A/Puerto Rico/8/1934(H1N1); settings: dose mg/kg 1-10
In short: (§3)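 Male BALB/c mice, 8 per study, inoculated intranasally with mouse-adapted A/PR/8/34 at 5e3 TCID50/mouse. Twice-daily treatment began 48 h after infection. Survival and body weight were followed.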

[19] = target: T1, Adenosine receptor A1 (Homo sapiens) (UniProt P30542); experiment: Inhibition of human adenosine A1 receptor at 10 uM relative to control; in short: as §2
T1 sequence (whole entry): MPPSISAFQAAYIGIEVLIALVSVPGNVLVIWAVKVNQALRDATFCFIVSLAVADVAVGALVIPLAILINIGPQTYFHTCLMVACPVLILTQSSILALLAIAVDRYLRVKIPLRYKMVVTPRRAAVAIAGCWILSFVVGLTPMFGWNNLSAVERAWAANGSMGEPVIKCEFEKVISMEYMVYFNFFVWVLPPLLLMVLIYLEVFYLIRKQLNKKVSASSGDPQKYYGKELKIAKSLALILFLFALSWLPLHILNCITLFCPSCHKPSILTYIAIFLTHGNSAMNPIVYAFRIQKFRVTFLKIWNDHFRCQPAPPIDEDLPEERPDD

[20] = target: Voltage-gated inwardly rectifying potassium channel KCNH2 (Homo sapiens, UniProt Q12809); experiment: Inhibition of human ERG at > 30 uM relative to control
In short: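 hERG tested by manual patch clamp.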

Influenza A virus [21] = experiment: Antiviral activity against Influenza A virus A/Puerto Rico/8/34 infected in BALB/c mouse assessed as body weight loss at 1 mg/kg bid treated after 48 hrs of infection for 10 days; assay type: functional; settings: A/Puerto Rico/8/1934(H1N1); in short: as §3
[22] = target: Glycogen synthase kinase-3 beta (Homo sapiens, UniProt P49841); experiment: Inhibition of GSK3beta (unknown origin)
Influenza A virus [23] = experiment: Antiviral activity against Influenza A virus A/Puerto Rico/8/34 infected in BALB/c mouse assessed as body weight loss at 10 mg/kg bid treated after 48 hrs of infection for 10 days; assay type: functional; settings: A/Puerto Rico/8/1934(H1N1); in short: as §3
Influenza A virus [24] = experiment: Antiviral activity against Influenza A virus A/Puerto Rico/8/34 infected in BALB/c mouse assessed as body weight loss at 30 mg/kg bid treated after 48 hrs of infection for 10 days; assay type: functional; settings: A/Puerto Rico/8/1934(H1N1); in short: as §3
[25] = Antiviral activity against Influenza A virus A/Viet Nam/1203/2004(H5N1) infected in MDCK cells assessed as cell protection after 3 days by cytopathic effect assay; assay type: functional, cell-based; settings: 72 h; in short: as §1
[26] = Inhibition of CYP450 (unknown origin) at > 30 uM; assay type: ADME; settings: human
Influenza A virus [27] = experiment: Antiviral activity against Influenza A virus A/Puerto Rico/8/34 infected in BALB/c mouse assessed as body weight loss at 3 mg/kg bid treated after 48 hrs of infection for 10 days; assay type: functional; settings: A/Puerto Rico/8/1934(H1N1); in short: as §3

Chain of Polymerase basic protein 2 (P03428 whole entry, the tested form may be a part): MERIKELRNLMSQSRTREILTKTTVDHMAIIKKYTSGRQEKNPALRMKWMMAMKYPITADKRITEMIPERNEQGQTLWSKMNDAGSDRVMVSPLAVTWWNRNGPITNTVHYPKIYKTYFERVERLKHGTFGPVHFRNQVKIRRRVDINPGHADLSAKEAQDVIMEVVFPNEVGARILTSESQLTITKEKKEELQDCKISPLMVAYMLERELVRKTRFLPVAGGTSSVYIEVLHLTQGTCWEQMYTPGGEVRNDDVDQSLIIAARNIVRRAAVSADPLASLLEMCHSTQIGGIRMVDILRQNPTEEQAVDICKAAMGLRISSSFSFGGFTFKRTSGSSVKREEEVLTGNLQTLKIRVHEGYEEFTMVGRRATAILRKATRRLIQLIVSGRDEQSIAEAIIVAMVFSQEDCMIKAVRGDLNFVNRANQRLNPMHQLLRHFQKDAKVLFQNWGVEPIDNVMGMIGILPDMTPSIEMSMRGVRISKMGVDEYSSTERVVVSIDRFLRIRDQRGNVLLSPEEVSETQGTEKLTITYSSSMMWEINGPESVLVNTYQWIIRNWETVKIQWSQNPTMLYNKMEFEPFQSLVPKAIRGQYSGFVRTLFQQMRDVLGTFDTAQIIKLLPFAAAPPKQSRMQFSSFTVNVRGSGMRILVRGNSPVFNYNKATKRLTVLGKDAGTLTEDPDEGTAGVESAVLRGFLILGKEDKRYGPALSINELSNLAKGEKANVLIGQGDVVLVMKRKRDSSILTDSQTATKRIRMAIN
Chain of Glycogen synthase kinase-3 beta (P49841 whole entry): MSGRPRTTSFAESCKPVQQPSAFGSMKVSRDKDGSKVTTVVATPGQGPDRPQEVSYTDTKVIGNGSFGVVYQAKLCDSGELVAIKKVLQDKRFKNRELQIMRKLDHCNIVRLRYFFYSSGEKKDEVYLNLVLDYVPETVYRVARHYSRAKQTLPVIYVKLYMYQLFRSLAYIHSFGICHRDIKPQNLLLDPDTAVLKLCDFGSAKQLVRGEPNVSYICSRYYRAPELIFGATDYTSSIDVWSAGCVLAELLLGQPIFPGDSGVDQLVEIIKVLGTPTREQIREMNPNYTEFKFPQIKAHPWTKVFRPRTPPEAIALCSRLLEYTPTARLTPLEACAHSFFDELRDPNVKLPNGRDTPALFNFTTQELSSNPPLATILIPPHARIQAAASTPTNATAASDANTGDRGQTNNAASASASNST
Chain of Voltage-gated inwardly rectifying potassium channel KCNH2 (Q12809 whole entry): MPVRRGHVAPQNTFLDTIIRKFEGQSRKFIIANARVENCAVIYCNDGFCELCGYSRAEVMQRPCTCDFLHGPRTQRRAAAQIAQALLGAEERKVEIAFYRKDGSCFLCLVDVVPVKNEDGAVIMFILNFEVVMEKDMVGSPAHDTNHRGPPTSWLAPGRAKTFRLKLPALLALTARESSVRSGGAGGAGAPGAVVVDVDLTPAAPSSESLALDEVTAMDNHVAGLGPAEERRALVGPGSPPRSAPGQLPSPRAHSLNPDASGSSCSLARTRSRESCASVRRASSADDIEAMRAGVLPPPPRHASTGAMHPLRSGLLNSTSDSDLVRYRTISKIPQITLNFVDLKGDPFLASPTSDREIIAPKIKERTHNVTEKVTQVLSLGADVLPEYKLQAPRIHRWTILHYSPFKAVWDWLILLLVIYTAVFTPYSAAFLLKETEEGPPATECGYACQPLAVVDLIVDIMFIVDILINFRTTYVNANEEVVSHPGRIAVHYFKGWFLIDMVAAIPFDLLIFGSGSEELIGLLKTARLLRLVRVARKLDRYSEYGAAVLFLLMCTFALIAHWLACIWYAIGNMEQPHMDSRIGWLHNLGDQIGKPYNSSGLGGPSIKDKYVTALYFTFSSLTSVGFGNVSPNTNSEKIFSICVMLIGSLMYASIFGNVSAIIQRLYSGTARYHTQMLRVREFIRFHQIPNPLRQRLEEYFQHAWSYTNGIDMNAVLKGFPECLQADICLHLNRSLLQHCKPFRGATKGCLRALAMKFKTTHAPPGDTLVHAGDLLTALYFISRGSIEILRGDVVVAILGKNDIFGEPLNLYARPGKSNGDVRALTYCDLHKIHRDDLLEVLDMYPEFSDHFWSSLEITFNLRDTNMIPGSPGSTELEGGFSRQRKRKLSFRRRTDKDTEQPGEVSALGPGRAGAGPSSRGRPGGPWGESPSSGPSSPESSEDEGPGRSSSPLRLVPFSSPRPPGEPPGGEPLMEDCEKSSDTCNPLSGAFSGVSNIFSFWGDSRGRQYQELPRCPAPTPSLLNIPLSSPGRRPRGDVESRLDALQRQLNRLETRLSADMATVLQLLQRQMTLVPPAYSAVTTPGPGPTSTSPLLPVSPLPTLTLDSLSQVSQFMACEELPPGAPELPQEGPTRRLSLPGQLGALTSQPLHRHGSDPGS
Chain of Adenosine receptor A2a (Homo sapiens) (P29274 whole entry): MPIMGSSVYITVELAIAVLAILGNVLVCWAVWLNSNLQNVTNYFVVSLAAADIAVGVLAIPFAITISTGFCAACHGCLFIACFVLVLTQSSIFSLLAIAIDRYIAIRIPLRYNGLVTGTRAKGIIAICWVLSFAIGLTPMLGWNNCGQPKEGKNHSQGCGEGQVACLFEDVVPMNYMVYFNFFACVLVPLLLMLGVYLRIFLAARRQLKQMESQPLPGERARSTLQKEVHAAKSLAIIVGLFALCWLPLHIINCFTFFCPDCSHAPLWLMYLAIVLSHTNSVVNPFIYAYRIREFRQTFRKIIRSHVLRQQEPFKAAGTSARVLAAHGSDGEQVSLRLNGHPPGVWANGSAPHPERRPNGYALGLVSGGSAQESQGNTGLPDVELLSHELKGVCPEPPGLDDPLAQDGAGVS

SMILES	Cmax [1] [ng/mL]	EC90 (Influenza A virus [2]) [µM]	clearance [3] [mL/min/kg]	EC50 (Influenza A virus [4]) [µM]	AUC [5] [ng·h/mL]	half-life [6] [h]	Kd [7] [µM]	bioavailability [8] [%]	Cmax [9] [ng/mL]	AUC [10] [ng·h/mL]	also measured
OC[C@H](O)CN1CCC[C@H](Nc2nc(-c3c[nH]c4ncc(Cl)cc34)ncc2F)C1	1200	0.36	56	0.27	6500	2.3	0.4	–	–	–	–
O=C(O)[C@H]1C2CCC(CC2)[C@@H]1Nc1nc(-c2c[nH]c3ncc(Cl)cc23)ncc1F	3700	0.001	32	0.001	10000	3.9	< 0.005	24	30	300	–
NC12CC3CC(CC(C3)C1)C2 [AMANTADINE]	–	–	–	–	–	–	–	–	–	–	EC50 [11]: > 10 µM; EC50 [12]: > 10 µM; EC50 [13]: > 10 µM; EC50 (Influenza A virus [14]): > 10 µM; EC50 [15]: > 10 µM; EC50 [16]: > 10 µM
C[C@]1(C(=O)O)CCCC[C@@H]1Nc1nc(-c2c[nH]c3ncc(Cl)cc23)ncc1F (racemic)	1300	0.059	24	0.011	2400	3.2	< 0.002	82	200	2200	–
O=C(O)[C@H]1CCCC[C@@H]1Nc1nc(-c2c[nH]c3ncc(Cl)cc23)ncc1F (racemic)	–	0.187	16	0.134	–	1	< 0.002	7	30	200	–
COCCC(=O)N1CCC[C@H](Nc2nc(-c3c[nH]c4ncc(Cl)cc34)ncc2F)C1	–	0.32	88	0.013	–	0.7	0.1	–	–	–	–
CS(=O)(=O)N1CCCC[C@@H]1CNc1nc(-c2c[nH]c3ncc(Cl)cc23)ncc1F	–	0.54	152	0.66	–	0.4	0.1	–	–	–	–
NC(=O)CN1CCC[C@H](Nc2nc(-c3c[nH]c4ncc(Cl)cc34)ncc2F)C1	–	0.02	182	0.081	–	–	0.08	–	–	–	–
Cn1cncc1C(=O)N[C@@H]1CCC[C@H](Nc2nc(-c3c[nH]c4ncc(F)cc34)ncc2F)C1	13000	0.005	22	0.002	19000	2	0.09	100	600	3700	–
O=C(O)[C@H]1C2CCC(CC2)[C@@H]1Nc1nc(-c2c[nH]c3ncc(F)cc23)ncc1F [PIMODIVIR]	18000	–	26	–	22000	3.5	–	26	80	500	EC50 [11]: 0.0027 µM; EC50 [12]: 0.00059 µM; inhibition [17]: 62%; Survival (Influenza A virus [18]): 100%; inhibition [19]: 96%; inhibition (INH) [20]: Not Active; inhibition in vivo at 1 mg/kg (Influenza A virus [21]): 22.5%; EC50 [13]: 0.0026 µM; Ki [22]: 1.6 µM; EC50 (Influenza A virus [14]): 0.00032 µM; inhibition in vivo at 10 mg/kg (Influenza A virus [23]): 7.1%; inhibition in vivo at 30 mg/kg (Influenza A virus [24]): 30%; EC50 [25]: < 0.00015 µM; EC50 [15]: 0.0018 µM; inhibition (INH) [26]: Not Active; EC50 [16]: 0.0028 µM; inhibition in vivo at 3 mg/kg (Influenza A virus [27]): 10.9%
O=C(N[C@@H]1CCC[C@H](Nc2nc(-c3c[nH]c4ncc(F)cc34)ncc2F)C1)N1CCOCC1	18200	0.012	22	0.004	180000	1.7	0.4	46	200	1100	–
O=C(N[C@@H]1CCC[C@H](Nc2nc(-c3c[nH]c4ncc(C(F)(F)F)cc34)ncc2F)C1)N1CCOCC1	–	0.003	81	0.003	–	–	–	–	–	–	–
Cc1cnc2[nH]cc(-c3ncc(F)c(N[C@H]4CCC[C@@H](NC(=O)N5CCOCC5)C4)n3)c2c1	–	0.013	78	0.01	–	–	–	–	–	–	–
O=C(N[C@@H]1CCC[C@H](Nc2nc(-c3c[nH]c4ncc(Cl)cc34)ncc2F)C1)N1CCOCC1	–	0.005	59	0.002	–	–	0.5	–	–	–	–
